Source: PMC11293336 (Cell Reports Medicine, 2024)

Legend:
[1] = IV 1,700 mg/day (MTD), 5 days/month; cited from earlier work
[2] = system: patients with recurrent high-grade glioma; experiment: Dose-limiting toxicities and adverse events of oral terameprocol, GATOR trial; format: in vivo, human
Procedure, shortened: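 Patients ≥18 y with recurrent supratentorial grade III–IV glioma took oral capsules once daily, days 1–5 every 28 days, fasted; an amended cohort took 6,000 mg/day with a meal within 30 min. 3+3 escalation over 1,200–6,000 mg/day. DLT window was the first 4 weeks: ANC <500/μL, platelets <25,000/μL, febrile neutropenia, hematologic toxicity preventing >80% of dose, grade 3–4 seizure/intracranial hemorrhage, grade 3 QTcF. AEs CTCAE-graded.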

[3] = system: advanced acute myeloid leukemia or myelodysplastic syndrome; settings: intravenous; cited from earlier work
[4] = system: refractory head and neck cancer; settings: intratumoral, three weekly doses at 10–15 mg/cm; cited from earlier work
[5] = system: patients with recurrent high-grade gliomas; settings: IV; cited from earlier work
[6] = Plasma pharmacokinetics of oral terameprocol, GATOR trial; format: in vivo, human; settings: for AUC(0-inf): AUCINF
[7] = system: recurrent high-grade gliomas; settings: IV; cited from earlier work
dogs = experiment: 28-day oral toxicity study in dogs; format: in vivo, Beagle Dog; settings: continuous 28-day schedule
[8] = DLT, 2,400 mg/day EXP (expanded dose cohort), N=4
[9] = DLT, 6,000 mg/day with meal, N=4
[10] = related to terameprocol, all cycles, N = 19
[11] = oral 6,000 mg fed, cycle 1 day 4, actual values of 2 patients

COc1ccc(C[C@@H](C)[C@@H](C)Cc2ccc(OC)c(OC)c2)cc1OC [terameprocol, meso-tetra-O-methyl nordihydroguaiaretic acid]
median AUC [1]: 31.3 μg∗h/mL
% of patients with DLT per dose level ([2]; 1,200 mg/day, N=3): 0%
% of patients with DLT per dose level ([2]; 2,400 mg/day EXP (expanded dose cohort), N=4): 0%
% of patients with DLT per dose level ([2]; 2,400 mg/day, N=3): 33%
% of patients with DLT per dose level ([2]; 3,600 mg/day, N=3): 0%
% of patients with DLT per dose level ([2]; 6,000 mg/day with meal, N=4): 0%
% of patients with DLT per dose level ([2]; 6,000 mg/day, N=3): 0%
tolerability of oral terameprocol ([2]; 1,200-6,000 mg/day, days 1–5 every 28 days): without major toxicities and generally well tolerated and safe and well tolerated
patients who experienced DLT ([2]; DL2fasted 2,400 mg/day cohort): 1/3
DLT ([2]; DL3fasted 3,600 mg/day, three patients): no DLTs
DLT ([2]; DL4fasted 6,000 mg/day, three patients): no DLTs
DLT ([2]; DL4fed 6,000 mg/day with food): No DLTs
<80% of expected terameprocol dose due to hematologic toxicity ([2]; DLT, 1,200 mg/day, N=3): 0
Febrile neutropenia ([2]; DLT, 1,200 mg/day, N=3): 0
Grade 3–4 non-hematologic toxicity ([2]; DLT, 1,200 mg/day, N=3): 0
Grade 3–4 seizure or intracranial hemorrhage ([2]; DLT, 1,200 mg/day, N=3): 0
Platelets <25,000/mm^3 ([2]; DLT, 1,200 mg/day, N=3): 0
<80% of expected terameprocol dose due to hematologic toxicity [2, 8]: 0
Febrile neutropenia [2, 8]: 0
Grade 3–4 non-hematologic toxicity [2, 8]: 0
Grade 3–4 seizure or intracranial hemorrhage [2, 8]: 0
Platelets <25,000/mm^3 [2, 8]: 0
<80% of expected terameprocol dose due to hematologic toxicity ([2]; DLT, 2,400 mg/day, N=3): 0
Febrile neutropenia ([2]; DLT, 2,400 mg/day, N=3): 0
Grade 3–4 non-hematologic toxicity ([2]; DLT, 2,400 mg/day, N=3): 1
Grade 3–4 seizure or intracranial hemorrhage ([2]; DLT, 2,400 mg/day, N=3): 0
Platelets <25,000/mm^3 ([2]; DLT, 2,400 mg/day, N=3): 0
<80% of expected terameprocol dose due to hematologic toxicity ([2]; DLT, 3,600 mg/day, N=3): 0
Febrile neutropenia ([2]; DLT, 3,600 mg/day, N=3): 0
Grade 3–4 non-hematologic toxicity ([2]; DLT, 3,600 mg/day, N=3): 0
Grade 3–4 seizure or intracranial hemorrhage ([2]; DLT, 3,600 mg/day, N=3): 0
Platelets <25,000/mm^3 ([2]; DLT, 3,600 mg/day, N=3): 0
<80% of expected terameprocol dose due to hematologic toxicity [2, 9]: 0
Febrile neutropenia [2, 9]: 0
Grade 3–4 non-hematologic toxicity [2, 9]: 0
Grade 3–4 seizure or intracranial hemorrhage [2, 9]: 0
Platelets <25,000/mm^3 [2, 9]: 0
<80% of expected terameprocol dose due to hematologic toxicity ([2]; DLT, 6,000 mg/day, N=3): 0
Febrile neutropenia ([2]; DLT, 6,000 mg/day, N=3): 0
Grade 3–4 non-hematologic toxicity ([2]; DLT, 6,000 mg/day, N=3): 0
Grade 3–4 seizure or intracranial hemorrhage ([2]; DLT, 6,000 mg/day, N=3): 0
Platelets <25,000/mm^3 ([2]; DLT, 6,000 mg/day, N=3): 0
patients off treatment due to toxicity ([2]; all dose levels): No patients
DLT ([2]; dose expansion at DL2fasted 2,400 mg/day, three additional patients): no additional DLTs
Alanine aminotransferase increased, Grade 1 [2, 10]: 2 (10.5%) No. of patients (%)
Alanine aminotransferase increased, Total [2, 10]: 2 (10.5%) No. of patients (%)
Anemia, Grade 1 [2, 10]: 4 (21.1%) No. of patients (%)
Anemia, Total [2, 10]: 4 (21.1%) No. of patients (%)
Anorexia, Grade 1 [2, 10]: 2 (10.5%) No. of patients (%)
Anorexia, Grade 2 [2, 10]: 1 (5.3%) No. of patients (%)
Anorexia, Total [2, 10]: 3 (15.8%) No. of patients (%)
Arthralgia, Grade 1 [2, 10]: 1 (5.3%) No. of patients (%)
Arthralgia, Total [2, 10]: 1 (5.3%) No. of patients (%)
Aspartate aminotransferase increased, Grade 1 [2, 10]: 1 (5.3%) No. of patients (%)
Aspartate aminotransferase increased, Total [2, 10]: 1 (5.3%) No. of patients (%)
Blood bilirubin increased, Grade 1 [2, 10]: 1 (5.3%) No. of patients (%)
Blood bilirubin increased, Total [2, 10]: 1 (5.3%) No. of patients (%)
Constipation, Grade 1 [2, 10]: 1 (5.3%) No. of patients (%)
Constipation, Total [2, 10]: 1 (5.3%) No. of patients (%)
Diarrhea, Grade 1 [2, 10]: 2 (10.5%) No. of patients (%)
Diarrhea, Total [2, 10]: 2 (10.5%) No. of patients (%)
Electrocardiogram QT corrected interval prolonged, Grade 3 [2, 10]: 1 (5.3%) No. of patients (%)
Electrocardiogram QT corrected interval prolonged, Total [2, 10]: 1 (5.3%) No. of patients (%)
Fatigue, Grade 1 [2, 10]: 2 (10.5%) No. of patients (%)
Fatigue, Grade 2 [2, 10]: 2 (10.5%) No. of patients (%)
Fatigue, Total [2, 10]: 4 (21.1%) No. of patients (%)
Fever, Grade 1 [2, 10]: 1 (5.3%) No. of patients (%)
Fever, Total [2, 10]: 1 (5.3%) No. of patients (%)
Gastrointestinal pain, Grade 1 [2, 10]: 1 (5.3%) No. of patients (%)
Gastrointestinal pain, Total [2, 10]: 1 (5.3%) No. of patients (%)
Hyperglycemia, Grade 1 [2, 10]: 1(5.3%) No. of patients (%)
Hyperglycemia, Total [2, 10]: 1 (5.3%) No. of patients (%)
Hyperkalemia, Grade 2 [2, 10]: 1 (5.3%) No. of patients (%)
Hyperkalemia, Total [2, 10]: 1 (5.3%) No. of patients (%)
Hypernatremia, Grade 1 [2, 10]: 1 (5.3%) No. of patients (%)
Hypernatremia, Total [2, 10]: 1 (5.3%) No. of patients (%)
Hypertension, Grade 1 [2, 10]: 1 (5.3%) No. of patients (%)
Hypertension, Total [2, 10]: 1 (5.3%) No. of patients (%)
Hypocalcemia, Grade 1 [2, 10]: 1 (5.3%) No. of patients (%)
Hypocalcemia, Total [2, 10]: 1 (5.3%) No. of patients (%)
Hypokalemia, Grade 1 [2, 10]: 1 (5.3%) No. of patients (%)
Hypomagnesemia, Grade 1 [2, 10]: 3 (15.8%) No. of patients (%)
Hypomagnesemia, Grade 2 [2, 10]: 1 (5.3%) No. of patients (%)
Hypomagnesemia, Total [2, 10]: 4 (21.1%) No. of patients (%)
Hyponatremia, Grade 1 [2, 10]: 3 (15.8%) No. of patients (%)
Hyponatremia, Total [2, 10]: 3 (15.8%) No. of patients (%)
Hypophosphatemia, Grade 1 [2, 10]: 1 (5.3%) No. of patients (%)
Hypophosphatemia, Total [2, 10]: 1 (5.3%) No. of patients (%)
Lymphocyte count decreased, Grade 2 [2, 10]: 1 (5.3%) No. of patients (%)
Lymphocyte count decreased, Grade 3 [2, 10]: 1 (5.3%) No. of patients (%)
Lymphocyte count decreased, Total [2, 10]: 2 (10.5%) No. of patients (%)
Mouth sores, Grade 1 [2, 10]: 1 (5.3%) No. of patients (%)
Mouth sores, Total [2, 10]: 1 (5.3%) No. of patients (%)
Muscle cramp, Grade 1 [2, 10]: 1 (5.3%) No. of patients (%)
Muscle cramp, Total [2, 10]: 1 (5.3%) No. of patients (%)
Muscle weakness lower limb, Grade 1 [2, 10]: 1 (5.3%) No. of patients (%)
Muscle weakness lower limb, Total [2, 10]: 1 (5.3%) No. of patients (%)
Nausea, Grade 1 [2, 10]: 3 (15.8%) No. of patients (%)
Nausea, Total [2, 10]: 3 (15.8%) No. of patients (%)
Platelet count decreased, Grade 1 [2, 10]: 1 (5.3%) No. of patients (%)
Platelet count decreased, Total [2, 10]: 1 (5.3%) No. of patients (%)
Rash, maculopapular, Grade 1 [2, 10]: 1 (5.3%) No. of patients (%)
Rash, maculopapular, Total [2, 10]: 1 (5.3%) No. of patients (%)
Vomiting, Grade 1 [2, 10]: 2 (10.5%) No. of patients (%)
Vomiting, Total [2, 10]: 2 (10.5%) No. of patients (%)
Weight loss, Grade 1 [2, 10]: 1 (5.3%) No. of patients (%)
Weight loss, Total [2, 10]: 1 (5.3%) No. of patients (%)
stable disease [3]: five
total necrosis of the injection site, patients [4]: 2/3
myelosuppression [5]: nor did terameprocol cause significant myelosuppression
Cmax ([6]; human, plasma, po, 1200 mg, Cmax, oral 1,200 mg fasted, cycle 1 day 1, mean ± SD): 30 ± 10 ng/mL
Cmax ([6]; human, plasma, po, 1200 mg, Cmax, oral 1,200 mg fasted, cycle 1 day 4, mean ± SD): 30 ± 30 ng/mL
half-life ([6]; human, plasma, po, 1200 mg, T1/2, oral 1,200 mg fasted, cycle 1 day 1, 1 patient): 1.9 h
Cmax ([6]; human, plasma, po, 2400 mg, Cmax, oral 2,400 mg fasted, cycle 1 day 1, mean ± SD): 100 ± 50 ng/mL
Cmax ([6]; human, plasma, po, 2400 mg, Cmax, oral 2,400 mg fasted, cycle 1 day 4, mean ± SD): 100 ± 60 ng/mL
half-life ([6]; human, plasma, po, 2400 mg, T1/2, oral 2,400 mg fasted, cycle 1 day 4, mean ± SD): 24.8 ± 6.2 h
Cmax ([6]; human, plasma, po, 3600 mg, Cmax, oral 3,600 mg fasted, cycle 1 day 1, mean ± SD): 280 ± 190 ng/mL
Cmax ([6]; human, plasma, po, 3600 mg, Cmax, oral 3,600 mg fasted, cycle 1 day 4, mean ± SD): 250 ± 140 ng/mL
half-life ([6]; human, plasma, po, 3600 mg, T1/2, oral 3,600 mg fasted, cycle 1 day 1, mean ± SD): 6 ± 0.6 h
half-life ([6]; human, plasma, po, 3600 mg, T1/2, oral 3,600 mg fasted, cycle 1 day 4, mean ± SD): 6.5 ± 0.8 h
Cmax ([6]; human, plasma, po, 4800 mg, Cmax, oral 4,800 mg fed, cycle 1 day 4, 1 patient): 230 ng/mL
half-life ([6]; human, plasma, po, 4800 mg, T1/2, oral 4,800 mg fed, cycle 1 day 4, 1 patient): 10.7 h
Tmax ([6]; human, plasma, po, 4800 mg, oral 4,800 mg fed, cycle 1 day 4, 1 patient): 5.9 h
AUC(0-inf) ([6]; human, plasma, po, 6000 mg, oral 6,000 mg fasted, cycle 1 day 1, 1 patient): 1900 ng·h/mL
AUC(0-inf) ([6]; human, plasma, po, 6000 mg, oral 6,000 mg fed, cycle 1 day 1, mean ± SD): 2400 ± 1800 ng·h/mL
Cmax ([6]; human, plasma, po, 6000 mg, Cmax, oral 6,000 mg fasted, cycle 1 day 1, mean ± SD): 200 ± 120 ng/mL
Cmax ([6]; human, plasma, po, 6000 mg, Cmax, oral 6,000 mg fed, cycle 1 day 1, mean ± SD): 330 ± 310 ng/mL
Cmax ([6]; human, plasma, po, 6000 mg, Cmax, oral 6,000 mg fed, cycle 1 day 4, mean ± SD): 600 ± 570 ng/mL
half-life ([6]; human, plasma, po, 6000 mg, T1/2, oral 6,000 mg fasted, cycle 1 day 4, 1 patient): 14.9 h
half-life ([6]; human, plasma, po, 6000 mg, T1/2, oral 6,000 mg fed, cycle 1 day 1, mean ± SD): 6.6 ± 2.2 h
Tmax ([6]; human, plasma, po, 6000 mg, oral 6,000 mg fasted, cycle 1 day 1, median (range; n)): 4 h
Tmax ([6]; human, plasma, po, 6000 mg, oral 6,000 mg fed, cycle 1 day 1, median (range; n)): 4.1 h
Tmax ([6]; human, plasma, po, 6000 mg, oral 6,000 mg fed, cycle 1 day 4, median (range; n)): 8 h
T1/2 ([6]; oral 1,200 mg fasted, cycle 1 day 4, actual values of 2 patients): 3.1 h
AUCINF ([6]; oral 2,400 mg fasted, cycle 1 day 1, actual values of 2 patients): 0.7 μg∗h/mL
T1/2 ([6]; oral 6,000 mg fasted, cycle 1 day 1, actual values of 2 patients): 14.9 h
Cmax ([6]; oral 6,000 mg fasted, cycle 1 day 4, actual values of 2 patients): 150 ng/mL
AUCINF [6, 11]: 4.4 μg∗h/mL
T1/2 [6, 11]: 6.5 h
objective responses [7]: no objective responses
tolerability (dogs): well tolerated
